What all share (format): ADME, organism-based
Series [1] concerns Rattus norvegicus. Put plainly: Distribution of radioactivity in brain tissues of Sprague-Dawley rats after 5 min injecton by intravenously; 0.35-0.72. Particulars: in vivo, iv. The method, boiled down: (§1)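 Female Sprague-Dawley rats, 10–12 weeks old (170–200 g), fed ad libitum. The ¹²⁵I-labelled agent was dissolved in minimal Me2SO, diluted with saline to a final 20% Me2SO, filtered (0.22 μm), and injected into a lateral tail vein under ether anaesthesia. Tissues were counted against samples of the injected solution and expressed as % injected dose/g (mean, range). Brain/blood ratio is from the means.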

For series [2], the system named is Rattus norvegicus. Put plainly: Distribution of radioactivity in liver tissues of Sprague-Dawley rats after 15 min injecton by intravenously; 1.37-1.74. The settings on record: in vivo, iv, 0.25 h.
Series [3] relates to Rattus norvegicus. Put plainly: Distribution of radioactivity in lung tissues of Sprague-Dawley rats after 5 min injecton by intravenously; 0.54-1.07. The settings on record: in vivo, iv.
Series [4] deals with Rattus norvegicus. Put plainly: Distribution of radioactivity in blood tissues of Sprague-Dawley rats after 30 min injecton by intravenously; 0.69-0.84. The settings on record: in vivo, iv, 0.5 h. The method, boiled down: as §1
For series [5], the system named is Rattus norvegicus. Description: Distribution of radioactivity in lung tissues of Sprague-Dawley rats after 15 min injecton by intravenously; 0.77-0.86. The settings on record: in vivo, iv, 0.25 h.
For series [6], the system named is Rattus norvegicus. Put plainly: Distribution of radioactivity in blood tissues of Sprague-Dawley rats after 5 min injecton by intravenously; 0.58-1.17. Particulars: in vivo, iv. Summed up:
as §1

The subject of series [7] is Rattus norvegicus. Description: Distribution of radioactivity in lung tissues of Sprague-Dawley rats after 60 min injecton by intravenously; 0.36-0.44. The settings on record: in vivo, iv, 1 h.
Series [8] deals with Rattus norvegicus. Description: Distribution of radioactivity in liver tissues of Sprague-Dawley rats after 5 min injecton by intravenously; 0.73-1.45. The settings on record: in vivo, iv.
Series [9] concerns Rattus norvegicus. Put plainly: Distribution of radioactivity in heart tissues of Sprague-Dawley rats after 15 min injecton by intravenously; 0.52-0.62. The settings on record: in vivo, iv, 0.25 h. The method, boiled down:
as §1

For series [10], the system named is Rattus norvegicus. Put plainly: Distribution of radioactivity in kidney tissues of Sprague-Dawley rats after 15 min injecton by intravenously; 1.59-2.03. The settings on record: in vivo, iv, 0.25 h.
Series [11] relates to Rattus norvegicus. Description: Distribution of radioactivity in kidney tissues of Sprague-Dawley rats after 5 min injecton by intravenously; 0.62-1.13. The settings on record: in vivo, iv.
The subject of series [12] is Rattus norvegicus. Description: Distribution of radioactivity in kidney tissues of Sprague-Dawley rats after 60 min injecton by intravenously; 0.99-1.24. Particulars: in vivo, iv, 1 h.
Series [13] relates to Rattus norvegicus. Description: Distribution of radioactivity in heart tissues of Sprague-Dawley rats after 60 min injecton by intravenously; 0.22-0.29. Particulars: in vivo, iv, 1 h.
Series [14] has as its system Rattus norvegicus. Put plainly: Distribution of radioactivity in lung tissues of Sprague-Dawley rats after 30 min injecton by intravenously; 0.6-0.66. The settings on record: in vivo, iv, 0.5 h.
Series [15] has as its system Rattus norvegicus. Description: Distribution of radioactivity in brain tissues of Sprague-Dawley rats after 15 min injecton by intravenously; 0.34-0.5. The settings on record: in vivo, iv, 0.25 h. Summed up: as §1
Series [16] has as its system Rattus norvegicus. Description: Distribution of radioactivity in brain tissues of Sprague-Dawley rats after 60 min injecton by intravenously; 0.05-0.06. The settings on record: in vivo, iv, 1 h. Summed up: as §1
In series [17] the test system is Rattus norvegicus. Put plainly: Distribution of radioactivity in blood tissues of Sprague-Dawley rats after 15 min injecton by intravenously; 0.95-1.06. The settings on record: in vivo, iv, 0.25 h. Summed up:
as §1

Series [18] concerns Rattus norvegicus. Description: Distribution of radioactivity in liver tissues of Sprague-Dawley rats after 30 min injecton by intravenously; 1.57-1.66. Particulars: in vivo, iv, 0.5 h.
The subject of series [19] is Rattus norvegicus. Description: Distribution of radioactivity in kidney tissues of Sprague-Dawley rats after 30 min injecton by intravenously; 1.67-2.11. The settings on record: in vivo, iv, 0.5 h.
Series [20] relates to Rattus norvegicus. Put plainly: Distribution of radioactivity in blood tissues of Sprague-Dawley rats after 60 min injecton by intravenously; 0.49-0.58. Particulars: in vivo, iv, 1 h. The method, boiled down:
as §1

The subject of series [21] is Rattus norvegicus. Description: Distribution of radioactivity in liver tissues of Sprague-Dawley rats after 60 min injecton by intravenously; 1.36-1.74. The settings on record: in vivo, iv, 1 h.
Series [22] deals with Rattus norvegicus. Put plainly: Distribution of radioactivity in heart tissues of Sprague-Dawley rats after 30 min injecton by intravenously; 0.36-0.42. Particulars: in vivo, iv, 0.5 h. The method, boiled down: as §1
The subject of series [23] is Rattus norvegicus. Put plainly: Distribution of radioactivity in heart tissues of Sprague-Dawley rats after 5 min injecton by intravenously; 0.39-0.74. The settings on record: in vivo, iv.
For series [24], the system named is Rattus norvegicus. Put plainly: Distribution of radioactivity in brain tissues of Sprague-Dawley rats after 30 min injecton by intravenously; 0.18-0.36. Particulars: in vivo, iv, 0.5 h. Summed up:
as §1

Series [25] relates to Rattus norvegicus. Description: Distribution of radioactivity in kidney tissues of Sprague-Dawley rats after 15 min injecton by intravenously; 1.12-2.04. Particulars: in vivo, iv, 0.25 h.
Series [26] has as its system Rattus norvegicus. Put plainly: Distribution of radioactivity in liver tissues of Sprague-Dawley rats after 5 min injecton by intravenously; 6.76-10.44. Particulars: in vivo, iv.
In series [27] the test system is Rattus norvegicus. Put plainly: Distribution of radioactivity in brain tissues of Sprague-Dawley rats after 5 min injecton by intravenously; 0.02-0.03. Particulars: in vivo, iv. Summed up:
as §1

Series [28] deals with Rattus norvegicus. Description: Distribution of radioactivity in heart tissues of Sprague-Dawley rats after 5 min injecton by intravenously; 0.24-0.29. The settings on record: in vivo, iv.
Series [29] concerns Rattus norvegicus. Description: Distribution of radioactivity in heart tissues of Sprague-Dawley rats after 60 min injecton by intravenously; 0.19-0.23. Particulars: in vivo, iv, 1 h.
Series [30] relates to Rattus norvegicus. Put plainly: Distribution of radioactivity in liver tissues of Sprague-Dawley rats after 60 min injecton by intravenously; 0.75-1.14. The settings on record: in vivo, iv, 1 h.
In series [31] the test system is Rattus norvegicus. Description: Distribution of radioactivity in blood tissues of Sprague-Dawley rats after 15 min injecton by intravenously; 0.35-0.37. Particulars: in vivo, iv, 0.25 h. Summed up: as §1
In series [32] the test system is Rattus norvegicus. Description: Distribution of radioactivity in brain tissues of Sprague-Dawley rats after 15 min injecton by intravenously; 0.03-0.03. Particulars: in vivo, iv, 0.25 h. The method, boiled down: as §1
Series [33] has as its system Rattus norvegicus. Put plainly: Distribution of radioactivity in kidney tissues of Sprague-Dawley rats after 5 min injecton by intravenously; 13.02-19.07. Particulars: in vivo, iv.
In series [34] the test system is Rattus norvegicus. Put plainly: Distribution of radioactivity in liver tissues of Sprague-Dawley rats after 15 min injecton by intravenously; 4.01-4.81. Particulars: in vivo, iv, 0.25 h.
Series [35] deals with Rattus norvegicus. Put plainly: Distribution of radioactivity in lung tissues of Sprague-Dawley rats after 5 min injecton by intravenously; 0.47-0.56. The settings on record: in vivo, iv.
The subject of series [36] is Rattus norvegicus. Description: Distribution of radioactivity in blood tissues of Sprague-Dawley rats after 5 min injecton by intravenously; 0.34-0.48. Particulars: in vivo, iv. The method, boiled down:
as §1

For series [37], the system named is Rattus norvegicus. Put plainly: Distribution of radioactivity in brain tissues of Sprague-Dawley rats after 60 min injecton by intravenously; 0.02-0.03. Particulars: in vivo, iv, 1 h. The method, boiled down: as §1
Series [38] concerns Rattus norvegicus. Description: Distribution of radioactivity in heart tissues of Sprague-Dawley rats after 15 min injecton by intravenously; 0.24-0.28. The settings on record: in vivo, iv, 0.25 h. The method, boiled down:
as §1

Series [39] deals with Rattus norvegicus. Description: Distribution of radioactivity in lung tissues of Sprague-Dawley rats after 60 min injecton by intravenously; 0.3-0.36. The settings on record: in vivo, iv, 1 h.
The subject of series [40] is Rattus norvegicus. Put plainly: Distribution of radioactivity in kidney tissues of Sprague-Dawley rats after 60 min injecton by intravenously; 0.48-0.72. The settings on record: in vivo, iv, 1 h.
Series [41] relates to Rattus norvegicus. Put plainly: Distribution of radioactivity in lung tissues of Sprague-Dawley rats after 15 min injecton by intravenously; 0.4-0.54. Particulars: in vivo, iv, 0.25 h.
Series [42] relates to Rattus norvegicus. Description: Distribution of radioactivity in blood tissues of Sprague-Dawley rats after 60 min injecton by intravenously; 0.25-0.32. Particulars: in vivo, iv, 1 h. Summed up:
as §1

For `Nc1ccc([125I])cc1`, the Distribution in the series on Rattus norvegicus [1] turned out to be 0.58%; in the series with Rattus norvegicus [2], 1.57%; in the series with Rattus norvegicus [3], 0.86%; in the series on Rattus norvegicus [4] it was 0.77%; with Rattus norvegicus [5] it was 0.81%; in the series on Rattus norvegicus [6] it was 0.94%. The Distribution is given as 0.39% in the series on Rattus norvegicus [7]; 1.16% with Rattus norvegicus [8]; 0.57% with Rattus norvegicus [9]; 1.81% in the series on Rattus norvegicus [10]; 0.97% with Rattus norvegicus [11]; 1.12% with Rattus norvegicus [12]. In addition, the Distribution with Rattus norvegicus [13] is given as 0.24%; with Rattus norvegicus [14], 0.62%; with Rattus norvegicus [15] it was 0.43%; in the series on Rattus norvegicus [16], 0.06%; in the series on Rattus norvegicus [17] it was 0.99%; in the series on Rattus norvegicus [18] it was 1.6%. The Distribution in the series on Rattus norvegicus [19] is given as 1.8%; in the series with Rattus norvegicus [20], 0.54%; in the series with Rattus norvegicus [21], 1.6%; in the series with Rattus norvegicus [22] it was 0.39%; with Rattus norvegicus [23] it was 0.63%; with Rattus norvegicus [24], 0.27%.

`C[n+]1cccc(C(=O)NCCc2ccc([125I])cc2)c1`: the Distribution with Rattus norvegicus [25] came out at 1.46%; in the series with Rattus norvegicus [26], 8.03%; in the series on Rattus norvegicus [27] it was 0.03%; in the series on Rattus norvegicus [28] it was 0.25%; with Rattus norvegicus [29], 0.2%; in the series with Rattus norvegicus [30], 0.93%. The Distribution was 0.36% in the series with Rattus norvegicus [31]; 0.03% with Rattus norvegicus [32]; 16.46% in the series with Rattus norvegicus [33]; 4.33% in the series on Rattus norvegicus [34]; 0.47% with Rattus norvegicus [35]; 0.39% in the series with Rattus norvegicus [36]. In addition, the Distribution in the series on Rattus norvegicus [37] worked out at 0.02%; in the series with Rattus norvegicus [38] it was 0.26%; in the series with Rattus norvegicus [39] it was 0.32%; with Rattus norvegicus [40] it was 0.56%; with Rattus norvegicus [41], 0.47%; with Rattus norvegicus [42], 0.27%.

Values taken from ChEMBL document CHEMBL1123067, “Evaluation of the brain-specific delivery of radioiodinated (iodophenyl)alkyl-substituted amines coupled to a dihydropyridine carrier” (J Med Chem, 1985).
